Key:
[1] = Half life period was evaluated in rat; settings: in vivo
[2] = target: Endothelin receptor (Rattus norvegicus) (UniProt P26684+P21451); experiment: Selectivity for endothelin A receptor over endothelin receptor B; type: protein assay
Endothelin-1 receptor [3] = target: T1, Endothelin-1 receptor (Homo sapiens, UniProt P25101); experiment: Displacement of [125I]ET-1 from Endothelin A receptor
T1 sequence (P25101 whole entry): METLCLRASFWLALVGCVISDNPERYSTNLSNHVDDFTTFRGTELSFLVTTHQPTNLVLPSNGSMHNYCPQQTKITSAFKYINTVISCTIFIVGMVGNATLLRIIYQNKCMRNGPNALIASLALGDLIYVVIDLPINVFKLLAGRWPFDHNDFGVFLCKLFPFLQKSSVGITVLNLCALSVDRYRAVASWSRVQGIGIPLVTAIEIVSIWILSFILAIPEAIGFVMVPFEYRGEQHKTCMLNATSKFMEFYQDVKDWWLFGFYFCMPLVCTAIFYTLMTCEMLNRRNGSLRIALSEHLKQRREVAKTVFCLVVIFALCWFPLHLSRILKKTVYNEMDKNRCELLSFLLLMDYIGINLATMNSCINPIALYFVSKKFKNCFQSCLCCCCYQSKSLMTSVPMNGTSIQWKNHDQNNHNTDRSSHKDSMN

[4] = Compound was evaluated for oral bioavailability in human; type: ADME, organism-based; settings: in vivo, read-out: Activity
[5] = Half life period was evaluated in dog; 4-4.8; type: ADME, organism-based, Canis lupus familiaris; settings: in vivo
[6] = (§1) Compound was evaluated for area under the curve expressed as (h*ug/ml); type: ADME; settings: human
How it was run: (§2)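 Rats given 50 mg/kg orally. Plasma was separated at once by centrifugation and stored at -80 °C. Proteins were precipitated with acetonitrile and drug measured by HPLC to give Cmax, AUC and t1/2.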

[7] = Compound was evaluated for oral bioavailability in dog; 90-100; type: ADME, organism-based, Canis lupus familiaris; settings: in vivo, read-out: Activity
[8] = Half life period was evaluated in rat; 5.9-7.5; type: ADME, organism-based; settings: in vivo; how it was run: as §2
[9] = target: T2, Endothelin receptor type B (Homo sapiens, UniProt P24530); experiment: Inhibitory concentration towards endothelin B receptor in human; type: functional
T2 sequence (P24530 whole entry): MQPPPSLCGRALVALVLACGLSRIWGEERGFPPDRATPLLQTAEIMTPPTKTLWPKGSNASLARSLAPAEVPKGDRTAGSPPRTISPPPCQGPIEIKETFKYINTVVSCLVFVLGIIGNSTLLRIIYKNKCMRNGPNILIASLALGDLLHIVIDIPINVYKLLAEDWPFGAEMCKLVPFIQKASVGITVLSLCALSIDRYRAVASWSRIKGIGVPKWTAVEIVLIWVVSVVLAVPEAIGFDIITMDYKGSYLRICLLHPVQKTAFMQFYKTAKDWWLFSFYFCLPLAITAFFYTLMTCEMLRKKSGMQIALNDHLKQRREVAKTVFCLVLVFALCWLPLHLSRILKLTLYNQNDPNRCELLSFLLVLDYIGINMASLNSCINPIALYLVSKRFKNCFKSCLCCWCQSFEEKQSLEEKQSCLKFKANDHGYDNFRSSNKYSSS

Endothelin-1 receptor [10] = target: T3, Endothelin-1 receptor (Rattus norvegicus, UniProt P26684); experiment: Binding affinity towards Endothelin A receptor
T3 sequence (P26684 whole entry): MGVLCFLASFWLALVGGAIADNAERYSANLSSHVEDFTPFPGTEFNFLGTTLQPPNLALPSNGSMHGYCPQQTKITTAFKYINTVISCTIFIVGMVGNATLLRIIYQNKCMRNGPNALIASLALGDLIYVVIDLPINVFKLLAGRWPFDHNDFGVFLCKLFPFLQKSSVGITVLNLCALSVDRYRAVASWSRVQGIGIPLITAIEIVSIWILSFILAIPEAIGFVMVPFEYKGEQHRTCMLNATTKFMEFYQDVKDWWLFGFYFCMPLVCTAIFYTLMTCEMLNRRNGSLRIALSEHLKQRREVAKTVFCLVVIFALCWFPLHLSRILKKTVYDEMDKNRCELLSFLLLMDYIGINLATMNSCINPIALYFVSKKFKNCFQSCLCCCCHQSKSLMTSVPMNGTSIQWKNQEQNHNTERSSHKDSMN

Rattus norvegicus [11] = experiment: Compound was evaluated for oral dose to effect 50% inhibition of mean pulmonary arterial pressure; type: functional, Artery
How it was run: (§3)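 Acute hypoxia-induced pulmonary hypertension model in rats. Compound given orally; the oral dose giving 50% inhibition of the increase in mean pulmonary arterial pressure is reported.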

[12] = Half life period was evaluated in human; type: ADME
[13] = target: Endothelin-1 receptor (Homo sapiens) (UniProt P25101); experiment: Selectivity towards endothelin A receptor in human.
[14] = Compound was evaluated for oral bioavailability in rats; settings: rat, in vivo
[15] = Half life period was determined; 6-7; type: ADME; settings: human
[16] = Cmax in rat plasma after oral dose (50 mg/Kg); type: ADME, organism-based; set-up: dose 50 mg/Kg, route oral; how it was run: as §2
[17] = Half life period was determined; type: ADME, organism-based; settings: rat, in vivo; how it was run: as §2
[18] = as §1; type: ADME, organism-based; set-up: concentration or dose not given beside the values; settings: rat, in vivo; how it was run: as §2
Rattus norvegicus [19] = experiment: Compound was evaluated for oral dose to effect 50% inhibition of mean pulmonary arterial pressure (MPAP); type: functional, Artery; how it was run: as §3

Sequence of Endothelin receptor (Rattus norvegicus) (P21451 whole entry, looked up, one chain of several): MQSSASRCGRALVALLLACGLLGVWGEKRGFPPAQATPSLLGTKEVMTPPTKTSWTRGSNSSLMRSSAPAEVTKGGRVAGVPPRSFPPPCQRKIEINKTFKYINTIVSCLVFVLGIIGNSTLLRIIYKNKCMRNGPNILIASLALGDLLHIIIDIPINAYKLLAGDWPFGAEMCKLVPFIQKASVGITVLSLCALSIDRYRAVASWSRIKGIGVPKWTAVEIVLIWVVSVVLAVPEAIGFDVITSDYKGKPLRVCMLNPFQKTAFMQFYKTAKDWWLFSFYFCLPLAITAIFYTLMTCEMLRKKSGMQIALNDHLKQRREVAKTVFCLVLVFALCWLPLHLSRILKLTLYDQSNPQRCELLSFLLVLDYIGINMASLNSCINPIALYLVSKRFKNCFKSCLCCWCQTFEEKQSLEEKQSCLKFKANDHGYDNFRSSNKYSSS

half-life [1] [min]	Selectivity [2]	IC50 (Endothelin-1 receptor [3]) [nM]	bioavailability [4] [%]	half-life [5] [h]	AUC [6] [µg·h/mL]	bioavailability [7] [%]	half-life [8] [h]	IC50 [9] [nM]	Ki (Endothelin-1 receptor [10]) [nM]	half-life [12] [h]	Selectivity [13]	bioavailability [14] [%]	half-life [15] [h]	Cmax [16] [µg/mL]	half-life [17] [h]	AUC [18] [µg·h/mL]	Compound	Activity (Rattus norvegicus [11]) [mg/kg]	Activity (Rattus norvegicus [19]) [mg/kg]
7.8	56	23															COc1ccccc1Oc1c(NS(=O)(=O)c2ccc(C(C)C)cn2)nc(-c2ccnc(-c3nnn[nH]3)c2)nc1OCCO [TEZOSENTAN]		
	7000		~80	4.8	33	100	7.5	9800	0.43	6.46	6500						Cc1cc2c(cc1CC(=O)c1sccc1S(=O)(=O)Nc1onc(C)c1Cl)OCO2 [SITAXENTAN]	2.5	
		0.08	> 80								441000	~100	7	180	5.3	1310	CC(=O)c1cc(C)cc(C)c1NC(=O)c1sccc1S(=O)(=O)Nc1onc(C)c1C		< 1
